Paper PMC5515376 (Nature, 2016)
Entries after “also recorded” stand apart in the source; their conditions may differ.

What was measured:
[1] = Metabolic stability assay, mouse liver microsomes; format: in vitro ADME
How it was run: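 Liver microsomes (0.2 mg ml−1) were incubated with compound (0.5 and 5 µM) plus NADPH for 0, 10 and 90 min. Human microsomes or mouse CD-1 microsomes were used, as named in each line. Compound depletion was measured by LC–MS/MS and used to estimate Km, Vmax and half-life.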

hERG channel = hERG channel (Homo sapiens, UniProt Q12809); test: hERG channel inhibition assay; format: cell-based; conditions: read-out: hERG IC50; IKr
How it was run: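 hERG current was measured in hERG-expressing cell lines by automated patch clamp (QPatch-HTX).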

[2] = Pharmacokinetics in P. falciparum 3D7^HLH/BRD-infected NSG mice; format: in vivo, mouse; conditions: for AUC: huRBC NSG mice; for AUC0-inf / Cmax / MRT0-inf / Tmax / AUC0-t: infected NSG mice; for AUC0-t: t = 24 h
[3] = system: P. falciparum (NF54HT-GFP-luc) sporozoites; test: In vivo P. falciparum liver-stage assay; set-up: species or system Plasmodium falciparum

Sequence of hERG channel (Q12809 whole entry): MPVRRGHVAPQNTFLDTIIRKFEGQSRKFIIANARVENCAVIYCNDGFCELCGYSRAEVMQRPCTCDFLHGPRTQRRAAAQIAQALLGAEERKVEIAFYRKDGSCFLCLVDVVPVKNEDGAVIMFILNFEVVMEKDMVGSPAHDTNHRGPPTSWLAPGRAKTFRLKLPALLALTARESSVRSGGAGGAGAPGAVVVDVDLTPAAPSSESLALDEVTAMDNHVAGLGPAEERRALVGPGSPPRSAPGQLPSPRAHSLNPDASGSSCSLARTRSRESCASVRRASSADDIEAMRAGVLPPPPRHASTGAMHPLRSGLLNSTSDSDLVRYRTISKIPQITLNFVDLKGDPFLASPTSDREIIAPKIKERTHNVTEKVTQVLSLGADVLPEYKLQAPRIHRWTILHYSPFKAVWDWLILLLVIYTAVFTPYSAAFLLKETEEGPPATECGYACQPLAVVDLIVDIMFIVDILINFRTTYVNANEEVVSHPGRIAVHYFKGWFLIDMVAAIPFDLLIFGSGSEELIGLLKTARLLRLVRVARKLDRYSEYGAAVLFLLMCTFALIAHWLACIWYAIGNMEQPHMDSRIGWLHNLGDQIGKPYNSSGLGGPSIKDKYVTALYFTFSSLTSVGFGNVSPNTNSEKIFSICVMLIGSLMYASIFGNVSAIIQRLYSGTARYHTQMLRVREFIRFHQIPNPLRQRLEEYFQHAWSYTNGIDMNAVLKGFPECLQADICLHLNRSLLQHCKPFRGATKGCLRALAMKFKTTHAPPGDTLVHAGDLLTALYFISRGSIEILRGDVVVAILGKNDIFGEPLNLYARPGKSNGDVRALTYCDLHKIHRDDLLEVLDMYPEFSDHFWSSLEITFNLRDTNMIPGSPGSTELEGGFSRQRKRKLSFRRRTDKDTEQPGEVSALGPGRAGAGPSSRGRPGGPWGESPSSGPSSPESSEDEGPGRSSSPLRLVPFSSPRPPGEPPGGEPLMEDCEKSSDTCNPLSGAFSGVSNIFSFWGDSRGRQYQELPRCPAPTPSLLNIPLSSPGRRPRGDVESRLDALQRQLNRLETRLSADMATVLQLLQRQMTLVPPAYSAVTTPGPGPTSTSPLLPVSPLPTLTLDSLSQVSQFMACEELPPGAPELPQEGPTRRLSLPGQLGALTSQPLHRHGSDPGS

With `COc1ccc(NC(=O)N2CCCCN3[C@H](CN(C)C)[C@H](c4ccc(C#Cc5ccccc5)cc4)[C@@H]3C2)cc1` [BRD7929] the “Mouse Clint” value [1] was 21 µL/min/mg, the IC50 (hERG channel) was 2100 nM and the AUC ([2]; 6.25 mg kg^−1 single oral dose) was 15.7 µM·h. The AUC ([2]; 12.5 mg kg^−1 single oral dose (single-dose cure)) was 31.4 µM·h, the AUC ([2]; 25 mg kg^−1 single oral dose) was 62.8 µM·h and the AUC ([2]; 50 mg kg^−1 single oral dose) was 125.6 µM·h. For the same molecule, the AUC0-inf ([2]; PO (3) mg/kg) was 7.2 µM·h, the Cmax ([2]; PO (3) mg/kg) was 210 nM and the MRT0-inf ([2]; PO (3) mg/kg) was 35.4 h. The Tmax ([2]; PO (3) mg/kg) was 12 h, the AUC0-t ([2]; PO (3) mg/kg) was 6.4 ^¶ µM*hr and the AUC0-inf ([2]; PO (9) mg/kg) was 22.6 µM·h. The Cmax ([2]; PO (9) mg/kg) was 600 nM, the MRT0-inf ([2]; PO (9) mg/kg) was 37.8 h and the Tmax ([2]; PO (9) mg/kg) was 12 h. For the same molecule, the AUC0-t ([2]; PO (9) mg/kg) was 19.7 ^¶ µM*hr, the “Ct value, P. falciparum UCE qRT-PCR” value ([3]; blood 7 days after inoculation, 40 amplification cycles) was 40 and the “Blood-stage marker (P. falciparum UCE transcript) by qRT-PCR” value ([3]; blood 7 days after inoculation, single 10 mg kg^−1 oral dose) was “no amplification of the marker was detected; also recorded: not detected”. The Liver-stage-associated bioluminescence signal ([3]; huHep FRG knockout mice, single 10 mg kg^−1 oral dose 1 day after inoculation) was “No increase in bioluminescence intensity level; also recorded: no increase in bioluminescence signals”.
